Test results published in ChEMBL document CHEMBL4699432, “Rational design, synthesis and testing of novel tricyclic topoisomerase inhibitors for the treatment of bacterial infections part 1” (RSC Med Chem, 2020).
pIC50: −log10 of the molar value. ≈ marks a conversion by molar mass, not a printed value.

Tests used:
Streptococcus pneumoniae = experiment: Antibacterial activity against Streptococcus pneumoniae ATCC 49619 assessed as reduction in bacterial growth by CLSI method based broth microdilution assay; type: functional
Method in brief: (§1)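 MIC by broth microdilution following CLSI guidelines for culturing and susceptibility testing; each determination run in triplicate. Agar dilution was used instead only ahead of frequency-of-resistance work.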

Staphylococcus aureus [1] = experiment: Antibacterial activity against Staphylococcus aureus ATCC 29213 assessed as reduction in bacterial growth by CLSI method based broth microdilution assay; type: functional
[2] = Lipophilicity, logD of the compound at pH 7.4; type: physicochemical; conditions: buffer
[3] = Cytotoxicity against human HepG2 cells; type: cell-based
[4] = Thermodynamic solubility of compound at physiological pH; type: physicochemical; conditions: read-out: Therm_solubility
Cytochrome P450 2C9 = Cytochrome P450 2C9 (Homo sapiens, UniProt P11712); experiment: Inhibition of CYP2C9 (unknown origin)
Cytochrome P450 2C19 = Cytochrome P450 2C19 (Homo sapiens, UniProt P33261); experiment: Inhibition of CYP2C19 (unknown origin)
Cytochrome P450 3A4 = Cytochrome P450 3A4 (Homo sapiens, UniProt P08684); experiment: Inhibition of CYP3A4 (unknown origin)
Cytochrome P450 2D6 = Cytochrome P450 2D6 (Homo sapiens, UniProt P10635); experiment: Inhibition of CYP2D6 (unknown origin)
Staphylococcus aureus [5] = experiment: Antibacterial activity against methicillin-resistant Staphylococcus aureus NRS74 assessed as reduction in bacterial growth by CLSI method based broth microdilution assay; type: functional
Cytochrome P450 1A2 = target: T1, Cytochrome P450 1A2 (Homo sapiens, UniProt P05177); experiment: Inhibition of CYP1A2 (unknown origin)
T1 sequence (P05177 whole entry): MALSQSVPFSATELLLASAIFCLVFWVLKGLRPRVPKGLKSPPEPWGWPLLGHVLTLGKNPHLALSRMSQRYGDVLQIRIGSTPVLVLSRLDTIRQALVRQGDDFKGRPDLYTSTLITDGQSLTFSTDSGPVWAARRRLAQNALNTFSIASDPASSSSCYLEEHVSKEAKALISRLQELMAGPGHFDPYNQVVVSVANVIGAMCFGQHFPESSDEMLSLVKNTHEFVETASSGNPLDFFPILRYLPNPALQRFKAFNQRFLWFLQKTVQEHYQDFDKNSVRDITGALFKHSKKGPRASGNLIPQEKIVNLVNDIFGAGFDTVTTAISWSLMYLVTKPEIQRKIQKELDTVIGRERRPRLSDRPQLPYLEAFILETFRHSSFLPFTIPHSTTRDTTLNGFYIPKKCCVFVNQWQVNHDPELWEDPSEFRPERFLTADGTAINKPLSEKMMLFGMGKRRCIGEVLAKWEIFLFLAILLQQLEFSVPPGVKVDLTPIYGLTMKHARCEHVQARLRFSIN

Staphylococcus aureus [6] = experiment: Antibacterial activity against methicillin-resistant Staphylococcus aureus VRS8 assessed as reduction in bacterial growth by CLSI method based broth microdilution assay; type: functional
Staphylococcus aureus [7] = experiment: Antibacterial activity against fluoroquinolone and multidrug-resistant Staphylococcus aureus assessed as reduction in bacterial growth by CLSI method based broth microdilution assay; type: functional
Method in brief: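 Run to CLSI guidelines by broth microdilution, in triplicate. Growth was read to give the MIC.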

Neisseria gonorrhoeae = experiment: Antibacterial activity against Neisseria gonorrhoeae assessed as reduction in bacterial growth by CLSI method based broth microdilution assay; type: functional; method in brief: as §1
hERG (KCNH2) = hERG (KCNH2) (Homo sapiens, UniProt Q12809); experiment: Inhibition of human ERG at 100 uM relative to control
[8] = target: Voltage-gated inwardly rectifying potassium channel KCNH2 (Homo sapiens, UniProt Q12809)
Sequence of Voltage-gated inwardly rectifying potassium channel KCNH2 (Q12809 whole entry): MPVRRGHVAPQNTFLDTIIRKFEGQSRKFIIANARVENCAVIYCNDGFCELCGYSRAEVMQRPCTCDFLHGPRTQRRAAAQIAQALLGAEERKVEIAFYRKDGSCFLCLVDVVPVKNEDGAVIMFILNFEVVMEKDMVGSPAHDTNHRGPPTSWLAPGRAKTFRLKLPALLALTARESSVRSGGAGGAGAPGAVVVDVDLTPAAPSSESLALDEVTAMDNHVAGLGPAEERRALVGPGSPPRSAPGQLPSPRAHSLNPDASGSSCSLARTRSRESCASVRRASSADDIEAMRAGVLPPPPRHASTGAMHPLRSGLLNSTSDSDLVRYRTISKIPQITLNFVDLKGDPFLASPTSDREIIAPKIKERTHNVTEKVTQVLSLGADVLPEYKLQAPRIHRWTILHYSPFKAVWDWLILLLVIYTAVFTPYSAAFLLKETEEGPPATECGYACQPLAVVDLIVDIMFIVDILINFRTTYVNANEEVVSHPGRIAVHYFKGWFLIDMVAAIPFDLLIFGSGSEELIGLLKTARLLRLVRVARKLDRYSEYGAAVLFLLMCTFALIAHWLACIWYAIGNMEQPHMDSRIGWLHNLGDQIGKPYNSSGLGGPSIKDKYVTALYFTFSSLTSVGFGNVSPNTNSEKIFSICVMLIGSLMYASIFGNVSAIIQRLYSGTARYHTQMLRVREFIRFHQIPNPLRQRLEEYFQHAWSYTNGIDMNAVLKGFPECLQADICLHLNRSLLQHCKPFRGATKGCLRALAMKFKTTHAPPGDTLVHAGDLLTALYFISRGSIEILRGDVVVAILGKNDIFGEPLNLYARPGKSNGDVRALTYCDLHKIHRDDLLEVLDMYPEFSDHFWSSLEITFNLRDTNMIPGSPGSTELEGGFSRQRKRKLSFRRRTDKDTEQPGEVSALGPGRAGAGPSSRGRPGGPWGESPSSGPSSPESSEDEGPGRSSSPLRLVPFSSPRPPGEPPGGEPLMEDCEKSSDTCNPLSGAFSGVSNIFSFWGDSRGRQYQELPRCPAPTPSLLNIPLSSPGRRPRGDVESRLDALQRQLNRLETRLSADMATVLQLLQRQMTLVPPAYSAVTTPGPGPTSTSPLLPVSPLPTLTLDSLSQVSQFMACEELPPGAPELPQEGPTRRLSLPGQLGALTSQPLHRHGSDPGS

Sequence of Cytochrome P450 3A4 (P08684 whole entry): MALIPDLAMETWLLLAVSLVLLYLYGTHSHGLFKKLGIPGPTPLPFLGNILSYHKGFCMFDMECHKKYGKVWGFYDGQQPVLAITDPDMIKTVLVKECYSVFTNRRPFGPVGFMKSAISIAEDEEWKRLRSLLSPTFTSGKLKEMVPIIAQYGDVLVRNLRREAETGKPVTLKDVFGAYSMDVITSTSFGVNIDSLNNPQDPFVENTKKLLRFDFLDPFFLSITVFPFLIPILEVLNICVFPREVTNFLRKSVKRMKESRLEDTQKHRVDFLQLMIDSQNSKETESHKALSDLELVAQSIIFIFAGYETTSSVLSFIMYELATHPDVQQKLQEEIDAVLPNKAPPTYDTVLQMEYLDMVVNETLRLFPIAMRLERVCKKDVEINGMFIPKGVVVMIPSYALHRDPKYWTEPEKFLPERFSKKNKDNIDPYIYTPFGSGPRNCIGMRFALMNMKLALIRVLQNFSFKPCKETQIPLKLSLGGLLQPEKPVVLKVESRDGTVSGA
Sequence of Cytochrome P450 2D6 (P10635 whole entry): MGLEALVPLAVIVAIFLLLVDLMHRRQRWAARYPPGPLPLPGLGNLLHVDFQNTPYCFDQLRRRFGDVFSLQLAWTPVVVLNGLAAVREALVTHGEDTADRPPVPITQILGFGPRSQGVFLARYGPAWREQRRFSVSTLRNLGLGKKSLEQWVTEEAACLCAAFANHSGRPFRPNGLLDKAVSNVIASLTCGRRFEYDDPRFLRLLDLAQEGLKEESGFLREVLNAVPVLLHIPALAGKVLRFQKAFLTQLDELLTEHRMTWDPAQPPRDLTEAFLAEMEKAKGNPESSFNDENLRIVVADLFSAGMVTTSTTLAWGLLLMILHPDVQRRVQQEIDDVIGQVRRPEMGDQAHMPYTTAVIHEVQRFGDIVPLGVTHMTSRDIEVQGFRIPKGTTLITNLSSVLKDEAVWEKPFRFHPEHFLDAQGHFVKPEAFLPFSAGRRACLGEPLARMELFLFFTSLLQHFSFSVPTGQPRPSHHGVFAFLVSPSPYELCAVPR
Sequence of Cytochrome P450 2C9 (P11712 whole entry): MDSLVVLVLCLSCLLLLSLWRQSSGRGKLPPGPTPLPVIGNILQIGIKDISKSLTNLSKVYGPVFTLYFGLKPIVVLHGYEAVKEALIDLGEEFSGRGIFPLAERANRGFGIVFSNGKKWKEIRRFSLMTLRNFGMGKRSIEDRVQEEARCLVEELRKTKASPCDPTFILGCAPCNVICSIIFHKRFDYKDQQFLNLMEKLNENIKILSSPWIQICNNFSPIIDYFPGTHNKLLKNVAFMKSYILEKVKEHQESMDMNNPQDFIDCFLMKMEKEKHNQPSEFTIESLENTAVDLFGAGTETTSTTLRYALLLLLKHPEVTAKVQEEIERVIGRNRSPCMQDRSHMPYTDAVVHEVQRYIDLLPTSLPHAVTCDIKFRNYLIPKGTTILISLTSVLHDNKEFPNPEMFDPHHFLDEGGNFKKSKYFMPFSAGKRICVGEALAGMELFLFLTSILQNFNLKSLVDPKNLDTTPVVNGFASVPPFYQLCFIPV
Sequence of Cytochrome P450 2C19 (P33261 whole entry): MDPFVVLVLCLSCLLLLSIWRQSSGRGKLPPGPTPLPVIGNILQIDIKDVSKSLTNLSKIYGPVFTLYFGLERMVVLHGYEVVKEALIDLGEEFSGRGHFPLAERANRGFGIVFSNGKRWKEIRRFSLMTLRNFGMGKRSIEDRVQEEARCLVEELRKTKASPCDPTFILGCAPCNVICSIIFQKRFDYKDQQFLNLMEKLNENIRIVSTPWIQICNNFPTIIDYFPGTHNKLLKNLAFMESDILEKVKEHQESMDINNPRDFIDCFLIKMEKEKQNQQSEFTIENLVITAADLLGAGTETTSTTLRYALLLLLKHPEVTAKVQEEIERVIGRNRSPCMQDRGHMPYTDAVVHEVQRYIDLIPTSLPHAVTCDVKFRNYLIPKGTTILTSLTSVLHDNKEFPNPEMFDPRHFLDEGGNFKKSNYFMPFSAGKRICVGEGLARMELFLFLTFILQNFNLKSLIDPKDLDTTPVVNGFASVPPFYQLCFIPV
Sequence of hERG (KCNH2) (Q12809 whole entry): as the sequence (Q12809 whole entry) above

Row | MIC (Streptococcus pneumoniae) [µg/mL] | MIC (Staphylococcus aureus [1]) [µg/mL] | logD [2] | solubility thermodynamic [4] | Compound | CC50 [3] [µg/mL] | also measured
1 | > 64 | > 64 | – | – | Cc1c(-c2ccc(N)nn2)ccc2c3ocnc3c(=O)n(C3CC3)c12 | – | –
2 | 4 (≈ 12.6 µM) | 1 (≈ 3.16 µM) | – | – | Cc1c(-c2ccccc2)ccc2c3ocnc3c(=O)n(C3CC3)c12 | – | –
3 | – | 0.25 (≈ 0.673 µM) | – | – | Nc1cc(F)c(-c2cc3c(cc2F)c2ocnc2c(=O)n3C2CC2)cc1F | – | –
4 | – | 1 (≈ 2.68 µM) | – | – | CCn1c(=O)c2ncoc2c2cc(F)c(-c3cc(F)c(N)cc3F)c(C)c21 | – | –
5 | – | 0.25 (≈ 0.645 µM) | – | – | Nc1cc(F)c(-c2ccc3c4ocnc4c(=O)n(C4CC4)c3c2Cl)cc1F | – | –
6 | 0.25 (≈ 0.654 µM) | 0.06 (≈ 0.157 µM) | 3.14 | 1.9 µg/mL | Cc1c(-c2cc(F)c(CO)cc2F)ccc2c3ocnc3c(=O)n(C3CC3)c12 | > 32 | –
7 | 4 (≈ 12.1 µM) | 0.5 (≈ 1.51 µM) | 2.59 | – | Cc1c(-c2ccc(N)cc2)ccc2c3ocnc3c(=O)n(C3CC3)c12 | – | –
8 | 0.5 (≈ 1.4 µM) | 0.004 (≈ 0.0112 µM) | 3.29 | 1.1 µg/mL | Cc1c(-c2ccc3[nH]ncc3c2)ccc2c3ocnc3c(=O)n(C3CC3)c12 | > 16 | –
9 | 0.5 (≈ 1.4 µM) | 0.12 (≈ 0.336 µM) | 0.75 | 209 µg/mL | Cc1c(-c2ccc3c(c2)CNC3)ccc2c3ocnc3c(=O)n(C3CC3)c12 | > 64 | –
10 | 4 (≈ 12 µM) | 1 (≈ 3 µM) | 1.32 | 15 µg/mL | Cc1c(-c2cnc(N)nc2)ccc2c3ocnc3c(=O)n(C3CC3)c12 | > 32 | –
11 | 1 (≈ 2.86 µM) | 0.12 (≈ 0.343 µM) | 3.05 | 1.1 µg/mL | Cc1c(-c2ccc(N)cc2F)ccc2c3ocnc3c(=O)n(C3CC3)c12 | 16 (≈ 45.8 µM) | –
12 | – | 128 (≈ 344 µM) | – | – | Nc1cc(F)c(-c2nc3c(cc2F)c2ocnc2c(=O)n3C2CC2)cc1F | – | –
13 | 0.25 (≈ 0.701 µM) | 0.06 (≈ 0.168 µM) | 2.94 | – | Cc1c(-c2ccc(N)c(C#N)c2)ccc2c3ocnc3c(=O)n(C3CC3)c12 | > 4 | –
14 | 2 (≈ 5.56 µM) | 0.5 (≈ 1.39 µM) | – | – | Cc1c(-c2ccc(C(C)N)cc2)ccc2c3ocnc3c(=O)n(C3CC3)c12 (configuration not stated) | > 32 | –
15 | – | 2 (≈ 5.63 µM) | – | – | CCn1c(=O)c2ncoc2c2ccc(-c3cc(F)c(N)cc3F)c(C)c21 | – | –
16 | – | 0.03 (≈ 0.0787 µM) | – | – | Cc1nc2c(=O)n(C3CC3)c3c(C)c(-c4cc(F)c(N)cc4F)ccc3c2o1 | – | –
17 | – | 0.5 (≈ 1.35 µM) | – | – | C[C@H]1COc2c(-c3cc(F)c(N)cc3F)ccc3c4ocnc4c(=O)n1c23 | – | –
18 | 2 (≈ 5.72 µM) | 0.12 (≈ 0.343 µM) | – | – | Cc1c(-c2ccc(N)c(F)c2)ccc2c3ocnc3c(=O)n(C3CC3)c12 | > 128 | –
19 | 0.25 (≈ 0.701 µM) | 0.25 (≈ 0.701 µM) | 3.03 | < 9 µg/mL | Cc1c(-c2ccc3[nH]cnc3c2)ccc2c3ocnc3c(=O)n(C3CC3)c12 | > 16 | –
20 | 0.25 (≈ 0.673 µM) | 0.25 (≈ 0.673 µM) | 2.52 | 16 µg/mL | Cc1c(-c2ccc3[nH]c(N)nc3c2)ccc2c3ocnc3c(=O)n(C3CC3)c12 | > 32 | –
21 | > 128 | 64 (≈ 161 µM) | – | – | Cc1c(-c2cc(F)c(C(=O)O)cc2F)ccc2c3ocnc3c(=O)n(C3CC3)c12 | – | –
22 | > 128 | 64 (≈ 192 µM) | 1.46 | 6.8 µg/mL | Cc1c(-c2cnc(N)cn2)ccc2c3ocnc3c(=O)n(C3CC3)c12 | – | –
23 | 4 (≈ 11.2 µM) | 0.25 (≈ 0.698 µM) | 3.03 | < 9 µg/mL | Cc1c(-c2ccc3nonc3c2)ccc2c3ocnc3c(=O)n(C3CC3)c12 | > 32 | –
24 | – | 2 (≈ 5.66 µM) | – | – | Nc1cc(F)c(-c2ccc3c4ocnc4c(=O)n(C4CC4)c3c2)cc1F | – | –

Row | Compound | MIC (Streptococcus pneumoniae) [µg/mL] | MIC (Staphylococcus aureus [1]) [µg/mL] | logD [2] | solubility thermodynamic [4] | CC50 [3] [µg/mL] | also measured
25 | Cc1c(-c2cc(F)c(N)cc2F)ccc2c3oc(CN)nc3c(=O)n(C3CC3)c12 | – | 0.06 (≈ 0.151 µM) | – | 36 µg/mL | > 64 | pIC50 (Cytochrome P450 2C9): 6.52; pIC50 (Cytochrome P450 2C19): 6.30; pIC50 (Cytochrome P450 3A4): 4.89; pIC50 (Cytochrome P450 2D6): 4.95; MIC (Staphylococcus aureus [5]): 0.06 µg/mL (≈ 0.151 µM); pIC50 (Cytochrome P450 1A2): 5.12; MIC (Staphylococcus aureus [6]): 4 µg/mL (≈ 10.1 µM)
26 | Cc1c(-c2cc(F)c(N)cc2F)ccc2c3ocnc3c(=O)n(C3CC3)c12 | 1 (≈ 2.72 µM) | 0.03 (≈ 0.0817 µM) | 2.96 | 3 µM | > 128 | pIC50 (Cytochrome P450 2C9): < 4.52; pIC50 (Cytochrome P450 2C19): < 4.52; pIC50 (Cytochrome P450 3A4): < 4.52; MIC90 (Staphylococcus aureus [7]): 0.25 µg/mL (≈ 0.681 µM); pIC50 (Cytochrome P450 2D6): < 4.52; MIC (Neisseria gonorrhoeae): 0.06 µg/mL (≈ 0.163 µM); inhibition at 100 µM (hERG (KCNH2)): 3%; MIC (Staphylococcus aureus [5]): 0.06 µg/mL (≈ 0.163 µM); pIC50 (Cytochrome P450 1A2): < 4.52; MIC (Staphylococcus aureus [6]): 0.5 µg/mL (≈ 1.36 µM)
27 | Cc1c(-c2ccc3[nH]ncc3c2)ccc2c3oc(CN)nc3c(=O)n(C3CC3)c12 | – | 0.06 (≈ 0.156 µM) | – | 10 µg/mL | 32 (≈ 83 µM) | pIC50 (Cytochrome P450 2C9): 6.70; pIC50 (Cytochrome P450 2C19): 6.10; pIC50 (Cytochrome P450 3A4): 5.89; pIC50 (Cytochrome P450 2D6): 4.90; MIC (Staphylococcus aureus [5]): 0.5 µg/mL (≈ 1.3 µM); pIC50 (Cytochrome P450 1A2): 4.91; MIC (Staphylococcus aureus [6]): 2 µg/mL (≈ 5.19 µM)
28 | Cc1c(-c2cnc3[nH]ncc3c2)ccc2c3oc(CN)nc3c(=O)n(C3CC3)c12 | – | 0.25 (≈ 0.647 µM) | – | 618 µg/mL | > 128 | MIC (Staphylococcus aureus [5]): 2 µg/mL (≈ 5.18 µM); pIC50 [8]: 4.35; MIC (Staphylococcus aureus [6]): 2 µg/mL (≈ 5.18 µM)
